Active and inactive are the calls of the source. No cut-off for these calls is given here.
How the values were obtained:
[1] = target: T1, NAD-dependent protein deacetylase sirtuin-1 (Homo sapiens) (UniProt Q96EB6); assay: Inhibition of human SIRT1 assessed as enzyme activity using Fluor-de-Lys as substrate at 1 mM by fluorometry; parameters: scale not given: the % may be the effect or the level left
T1 sequence (whole entry): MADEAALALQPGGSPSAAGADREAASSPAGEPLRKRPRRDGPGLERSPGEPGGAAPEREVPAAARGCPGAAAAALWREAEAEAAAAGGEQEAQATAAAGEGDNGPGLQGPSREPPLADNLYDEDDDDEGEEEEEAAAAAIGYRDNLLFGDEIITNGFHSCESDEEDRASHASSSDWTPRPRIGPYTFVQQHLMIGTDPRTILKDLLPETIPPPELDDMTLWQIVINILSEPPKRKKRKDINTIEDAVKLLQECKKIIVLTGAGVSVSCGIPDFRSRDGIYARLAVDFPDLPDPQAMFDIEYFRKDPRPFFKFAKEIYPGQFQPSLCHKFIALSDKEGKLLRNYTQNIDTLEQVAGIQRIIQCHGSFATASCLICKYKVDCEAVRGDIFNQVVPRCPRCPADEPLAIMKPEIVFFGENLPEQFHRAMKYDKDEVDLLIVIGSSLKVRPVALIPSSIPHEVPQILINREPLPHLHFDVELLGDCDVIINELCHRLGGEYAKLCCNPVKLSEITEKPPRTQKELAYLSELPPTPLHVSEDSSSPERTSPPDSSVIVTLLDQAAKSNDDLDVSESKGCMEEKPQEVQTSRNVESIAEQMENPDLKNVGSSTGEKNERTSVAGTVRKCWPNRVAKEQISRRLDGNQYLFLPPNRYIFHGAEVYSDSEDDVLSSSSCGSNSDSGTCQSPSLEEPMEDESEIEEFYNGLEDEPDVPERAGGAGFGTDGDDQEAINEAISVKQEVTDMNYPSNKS
Procedure, shortened: (§1)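 Commercial Fluor-de-Lys kit, substrate human p53 379–382 peptide (Arg-His-Lys-Lys(Ac)). Human Sirt1 or Sirt2 was incubated with substrate, NAD+ and compound at 1 mM, also tested at 100 µM. Fluorescence scales with Lys382 deacetylation. Activity is expressed relative to control, mean ± S.E.M. of 3–4 replicates.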

[2] = target: T2, NAD-dependent protein deacetylase sirtuin-2 (Homo sapiens) (UniProt Q8IXJ6); assay: Inhibition of human SIRT2 assessed as enzyme activity using Fluor-de-Lys as substrate at 1 mM by fluorometry; parameters: scale not given: the % may be the effect or the level left; procedure, shortened: as §1
T2 sequence (whole entry): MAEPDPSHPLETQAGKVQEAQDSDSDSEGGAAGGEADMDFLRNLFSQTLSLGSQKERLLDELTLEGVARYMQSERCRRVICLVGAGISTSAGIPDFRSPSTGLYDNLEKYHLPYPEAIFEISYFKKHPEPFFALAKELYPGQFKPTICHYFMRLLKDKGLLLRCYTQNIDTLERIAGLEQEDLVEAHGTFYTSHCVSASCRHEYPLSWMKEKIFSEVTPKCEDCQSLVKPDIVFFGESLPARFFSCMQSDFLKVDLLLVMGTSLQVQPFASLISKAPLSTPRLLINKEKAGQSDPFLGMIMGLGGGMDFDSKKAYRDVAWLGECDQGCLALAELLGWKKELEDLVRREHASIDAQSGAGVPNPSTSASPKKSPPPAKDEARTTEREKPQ

[3] = target: T1, NAD-dependent protein deacetylase sirtuin-1 (Homo sapiens); assay: Inhibition of human SIRT1 assessed as enzyme activity using Fluor-de-Lys as substrate at 100 uM by fluorometry; procedure, shortened: as §1
[4] = target: T2, NAD-dependent protein deacetylase sirtuin-2 (Homo sapiens); assay: Inhibition of human SIRT2 assessed as enzyme activity using Fluor-de-Lys as substrate at 100 uM by fluorometry; procedure, shortened: as §1
SK-MEL-28 [5] = assay: Effect on ATP level in human SK-MEL-28 cells maintained in medium containing GF and glucose at 100 uM after 24 hrs by luciferase-based assay; type: functional, cell-based
Procedure, shortened: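 SK-MEL-28 cells in DMEM with 10% FBS, grown 24 h in 96-well plates in regular medium (growth factors, glucose), with or without compound at 100 µM. Antimycin served as positive control. Cellular ATP was released with a somatic cell releasing reagent and read by luciferase/luciferin bioluminescence. Mean ± S.E.M. of 10–14 replicates from 3 separate experiments.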

SK-MEL-28 [6] = assay: Reduction in ATP level in human SK-MEL-28 cells at 100 uM maintained in Locke's solution after 24 hrs by luciferase-based assay in absence of GF and glucose; type: functional, cell-based
Procedure, shortened: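 SK-MEL-28 cells were grown 24 h in Locke's saline lacking glucose and serum, with or without 100 µM compound; antimycin was the positive control. Cellular ATP was released with a somatic-cell releasing reagent, then luciferase/luciferin assay mix was added and bioluminescence read. Mean ± S.E.M. of 10–14 replicates from 3 separate experiments.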

[7] = Cytotoxicity against human SK-MEL-28 cells assessed as cell survival at 100 uM after 48 hrs; type: cell-based; details: read-out: Survival
Procedure, shortened: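 SK-MEL-28 cells grown in DMEM with 10% foetal bovine serum, 2 mM L-glutamine, penicillin and streptomycin. Cells plated and grown 48 h with or without compound at 100 µM. On the test day, cells washed in Locke's solution (134 mM NaCl, 5 mM KCl, 4 mM NaHCO3, 10 mM HEPES pH 7.6, CaCl2, 1 mM MgCl2, 5 mM sucrose), then incubated 90 min at 37 °C. Survival expressed as percent of control.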

Structure (SMILES) | Activity [1] | Activity [2] | inhibition [3] | inhibition [4] | Activity (SK-MEL-28 [5]) | Activity (SK-MEL-28 [6]) | viability at 48 h, 100 µM [7]
Cc1ncccc1C(N)=O | 101% | 107% | inactive | inactive |  |  | 
c1cncc(-n2ccnn2)c1 | 97% | 100% | inactive | inactive |  |  | 
NC(=O)/C=C/c1cccnc1 | 99% | 109% | inactive | inactive |  |  | 
NC(=O)c1cccnc1 |  | 71% |  |  | inactive | Active | 
O=C1NCCc2ccncc21 | 125% | 136% | inactive | inactive |  |  | 
O=C1NCc2ccncc21 | 117% | 145% | inactive | inactive |  |  | 
Cc1ccc(C(=O)Nc2ccc(S(=O)(=O)O)c3cc(S(=O)(=O)O)cc(S(=O)(=O)O)c23)cc1NC(=O)c1cccc(NC(=O)Nc2cccc(C(=O)Nc3cc(C(=O)Nc4ccc(S(=O)(=O)O)c5cc(S(=O)(=O)O)cc(S(=O)(=O)O)c45)ccc3C)c2)c1 | 18% | 20% |  |  |  |  | 
Cc1ccncc1C(N)=O | 105% | 110% | inactive | inactive |  |  | 
O=C1NCc2ncccc21 | 88% | 111% | inactive | inactive |  |  | 
O=C1NCCc2ncccc21 | 86% | 115% | inactive | inactive |  |  | 
NS(=O)(=O)c1cccnc1 | 108% | 115% | inactive | inactive |  |  | 
c1cncc(-c2c[nH]nn2)c1 |  |  |  |  |  |  | 69%

— ChEMBL document CHEMBL2062496, “Identification of a sirtuin 3 inhibitor that displays selectivity over sirtuin 1 and 2” (Eur J Med Chem, 2012)
